The list is not random: actives were taken first. Their share in the collection is about 3.9%.
CHOP UPR activ – apoptotic UPR (CHOP) activation; hit rate 0.34% among 330,000; CHO-CHOP luciferase reporter, luminescence; percent of tunicamycin response over DMSO baseline; activation, % at 10 µM;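 active = at 10 µM dose, activation of 40% or more, normalized to positive control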;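 also: 100% = tunicamycin at 10 µg/mL and 0% = DMSO alone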
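Test system: CHO CHOP reporter cells. Input: 500 CHO-CHOP cells per well. Medium: F12 with 10% FBS. Technique: luciferase luminescence. Measure: percent activation relative to tunicamycin control. Dosing: 10 µM compound, 0.5% DMSO. Timing: 16-18 h cell attachment, then 6 h compound exposure, 37 °C.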
tim10-1 inh – growth inhibitors of tim10-1 mutant yeast | hit rate 2.2% among 330,000 | S. cerevisiae tim10-1 ts strain growth, BacTiter-Glo, 24 h | AID 463190 | inhibition, % at 20 µM;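 active = inhibition of at least 40%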;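 also: mutant grown at 25 °C; 0% = DMSO wells with yeast and 100% = wells holding no yeast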
tim23-1 inh – growth inhibitors of tim23-1 mutant yeast. inhibition, % at 20 µM. AID 463212. hit rate 1.3% among 330,000. S. cerevisiae tim23-1 growth, BacTiter-Glo luminescence, 24 h;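 active = growth inhibition of the mutant yeast at or above 50%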;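 also: temperature-sensitive mutant grown at 25 °C; plate controls were DMSO-treated mutant yeast for no effect and medium wells lacking yeast for full effect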
XBP1 UPR activ – adaptive UPR (XBP1) activation | CHO-XBP1 luciferase reporter, IRE1-XBP1 UPR activation, luminescence; percent of tunicamycin response, DMSO as zero | activation, % at 20 µM | hit rate 0.33% among 330,000 | AID 463104;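 active = versus positive control, 20 µM dose yields 30% or more activation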;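 also: 100% = tunicamycin at 10 µg/mL and 0% = DMSO only wells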
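Test system: CHO-XBP1 luciferase reporter cells | Buffer or medium: Serum-containing F12 medium, 10% FBS | Schedule: 6 h compound exposure at 37 °C, 5% CO2 | Detection: Steady-Glo luciferase glow luminescence, 10 min after reagent addition | Read-out basis: Activation, % of tunicamycin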
TIM10 inh – TIM10 yeast growth inhibition; S. cerevisiae TIM10 strain growth, BacTiter-Glo luminescence, 24 h; inhibition, % at 10 µM; hit rate 1.4% among 330,000; AID 463195;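 active = inhibition of 40% or more at the single tested concentration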;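 also: wild-type TIM10 isogenic control strain grown at permissive 25 °C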
tim10 confirm – TIM10 yeast growth inhibition, confirmed; shares compounds with TIM10 inh; S. cerevisiae tim10 strain growth, BacTiter-Glo luminescence, 24 h; inhibition, % at 10 µM; hit rate 63% among 4,600; AID 463215;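 active = inhibition of yeast growth at or above a set limit in either of two replicates at 10 µM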;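 also: this counterscreen used the strain with wild-type TIM10; 0% = yeast with DMSO and 100% = medium wells lacking yeast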
Active calls of the source: *; x = not tested or not shown.

SMILES	CHOP UPR activ	tim10-1 inh	tim23-1 inh	XBP1 UPR activ	TIM10 inh	tim10 confirm
Cc1nc2ccc(NC(=O)c3ccc([N+](=O)[O-])cc3[N+](=O)[O-])cc2s1	-2	38	40	-3	42*	28
Cn1cc(/C=N/n2cnc3sc4c(c3c2=O)CCCC4)c2ccccc21	0	28	22	3	-3	x
O=C(CCNc1ccc(Cl)cc1)c1cccs1	20	21	21	5	16	x
COc1ccc(CNC(=O)c2cc(S(=O)(=O)N3CCCCC3)ccc2Cl)cc1OC	-1	8	7	-5	-11	x
CCNC(=O)CC1C(=O)N(c2ccc(C)cc2)C(=O)N1CCC(C)C (centres undefined)	1	-12	3	-6	18	x
COc1ccccc1NC(=O)Nc1ccc(Cc2ccncc2)cc1	3	32	36	3	44*	39*
COc1cc(CNCCc2ccccc2)ccc1OCc1ccc(Cl)nc1	2	2	7	1	55*	-4
Cc1ccc(CNC(=O)C(=O)NCC2CCCN2S(=O)(=O)c2cccs2)cc1 (centres undefined)	1	0	-3	-1	-13	x
Cc1nc2c(ccc3nc(NC(=O)Cc4ccccc4)sc32)s1	7	38	37	9	42*	45*
COC(=O)Cc1ccc(OC(=O)CCS(=O)(=O)c2ccc(C)cc2)cc1	2	18	26	2	24	x
CC(c1ccco1)N(C(=O)c1ccccc1NS(=O)(=O)c1cc([N+](=O)[O-])ccc1Cl)c1ccccn1 (centres undefined)	0	39	40	0	45*	34*
O=C(Cn1cc(C(F)(F)F)cc(Cl)c1=O)Nc1cccc(S(=O)(=O)N2CCCCC2)c1	0	12	5	-1	-5	x
Cc1ccc(NC(=S)N/N=C/c2ccc([N+](=O)[O-])s2)cc1	2	18	-11	3	46*	-18
S=C(NCc1ccco1)Nc1cc(-c2ccccc2)[nH]n1	6	33	41	-2	40*	31
O=C(c1ccco1)N1CCN=C1SCc1cccc(F)c1	2	-10	20	1	96*	-3
COc1ccc(C2=NN(C(=O)CCC(=O)O)C(c3ccc(Br)cc3)C2)cc1 (centres undefined)	0	-13	-1	-5	44*	7
O=C(NC(=S)Nc1ccccc1)c1cc(-c2ccccc2)nc2ccccc12	-1	33	21	-3	36	x
C=CCn1c(C(C)NC(=O)COC)nc2ccccc21 (centres undefined)	-1	-3	3	-1	97*	-19
CCOc1ccc(NC(=O)c2sc3nc(C)nc(N4CCOCC4)c3c2C)cc1	0	28	33	-1	-9	x
CC(=O)c1cccc(NC(=O)CN(Cc2ccccc2)S(C)(=O)=O)c1	-1	2	-6	-3	-1	x
COc1ccc(-c2nn(-c3ccccc3)cc2C(=O)Nc2nccs2)cc1	4	36	45	-2	43*	30
CCc1ccccc1NC(=S)NCC1CCN(c2ccc(OC)cc2)C1 (centres undefined)	-2	-4	48	-1	40*	53*
Cc1ccc(C)c(Oc2coc3cc(OC(=O)c4cccs4)ccc3c2=O)c1	1	31	26	-2	40*	23
O=C(Cc1ccc(F)cc1)N/N=C/c1ccccn1	-1	8	5	-1	0	x
CC1CCC2(CC1)NC(=O)N(CC(=O)NCCc1ccc(F)cc1)C2=O (centres undefined)	0	-12	-2	0	68*	-9
SMILES	CHOP UPR activ	tim10-1 inh	tim23-1 inh	XBP1 UPR activ	TIM10 inh	tim10 confirm
Cc1ccc(CN(c2ccc(C(=O)N3CCCC3)cc2)S(C)(=O)=O)cc1	-2	40	44	-1	44*	47*
CC1CC(C)CN(S(=O)(=O)c2ccc(NC(=O)c3ccc(=O)[nH]c3)cc2)C1 (centres undefined)	2	-19	-13	-1	-8	x
COc1cc2c(cc1NC(=O)COc1ccccc1OC)oc1ccccc12	4	19	-8	6	-10	x
Cc1csc(=Nc2c(C)n(C)n(-c3ccccc3)c2=O)n1Cc1ccccc1	-2	15	17	-2	1	x
CCOC(=O)c1ccc(CNC(=O)C2CCC(=O)N(CCc3ccccc3)C2)o1 (centres undefined)	-2	-12	3	-9	-3	x
COC(=O)C1C2C=CC3(CN(c4cccc(C)c4)C(=O)C13)O2 (centres undefined)	-1	11	4	-4	94*	-4
O=C(COC(=O)c1ccccc1C(=O)OCC(=O)NCCc1c[nH]c2ccccc12)NCCc1c[nH]c2ccccc12	3	-1	3	1	-1	x
O=C1CC(c2ccco2)CC(O)=C1C=Nc1ccccc1-c1ccccc1 (centres undefined)	2	38	32	-7	41*	25
COc1cccc(-c2nnc3sc(-c4ccccc4)nn23)c1	1	22	40	2	3	x
Cc1ccc(-c2nn3c(C)nnc3s2)cc1NC(=O)c1ccc(-c2cccc(Cl)c2)o1	2	-3	-6	-1	-15	x
O=C1NCCOC(=O)[C@H](Cc2ccc(F)cc2)C/C=C\C[C@H]1CC(=O)N(CCO)Cc1ccccc1	0	-6	-9	6	47*	-5
Cc1nnc(SCC(=O)N2CCN(C(=O)c3ccco3)CC2)n1-c1ccccc1	3	4	-7	1	11	x
Cc1cccc(NC(=O)N2CCC(NC(=O)C3CCCCC3)CC2)c1	1	-18	-1	-5	9	x
N/C(=N\OC(=O)c1cccc(Br)c1)c1ccc(Br)cc1	0	-31	13	4	4	x
COc1ccccc1-n1c(SCC(=O)NC2CCS(=O)(=O)C2)nc2cc([N+](=O)[O-])ccc21 (centres undefined)	-1	10	3	0	7	x
O=C(c1ccccc1)c1c[nH]c(C(=O)C(Cl)(Cl)Cl)c1	0	-19	14	-2	-39	x
O=C(Nc1ccc2c(c1)oc1ccccc12)c1ccc2c(c1)OCO2	2	3	8	6	40*	12
Cc1ccc(S(=O)(=O)c2c[nH]c3cc4c(cc3c2=O)OCO4)cc1	1	-15	-3	0	-2	x
Fc1ccc(C2=Nc3cccc4cccc(c34)N2)cc1	0	34	29	1	44*	13
CN=c1scc(C)n1/N=C/c1ccc(O)cc1	3	14	21	1	19	x
CCNC(=S)N/N=C/c1cn(Cc2ccc(F)cc2)c2ccccc12	2	32	40	-3	43*	51*
O=C(NC1CC(=O)N(c2cccc(F)c2)C1)C(=O)c1c[nH]c2ccccc12 (centres undefined)	2	-4	-11	1	97*	-2
